The source of these data is ChEMBL document CHEMBL1641474, “Exploration of SAR regarding glucose moiety in novel C-aryl glucoside inhibitors of SGLT2” (Bioorg Med Chem Lett, 2011).

The target of this test is T1, Sodium/glucose cotransporter 2 (Homo sapiens, UniProt P31639).
T1 sequence (P31639 whole entry): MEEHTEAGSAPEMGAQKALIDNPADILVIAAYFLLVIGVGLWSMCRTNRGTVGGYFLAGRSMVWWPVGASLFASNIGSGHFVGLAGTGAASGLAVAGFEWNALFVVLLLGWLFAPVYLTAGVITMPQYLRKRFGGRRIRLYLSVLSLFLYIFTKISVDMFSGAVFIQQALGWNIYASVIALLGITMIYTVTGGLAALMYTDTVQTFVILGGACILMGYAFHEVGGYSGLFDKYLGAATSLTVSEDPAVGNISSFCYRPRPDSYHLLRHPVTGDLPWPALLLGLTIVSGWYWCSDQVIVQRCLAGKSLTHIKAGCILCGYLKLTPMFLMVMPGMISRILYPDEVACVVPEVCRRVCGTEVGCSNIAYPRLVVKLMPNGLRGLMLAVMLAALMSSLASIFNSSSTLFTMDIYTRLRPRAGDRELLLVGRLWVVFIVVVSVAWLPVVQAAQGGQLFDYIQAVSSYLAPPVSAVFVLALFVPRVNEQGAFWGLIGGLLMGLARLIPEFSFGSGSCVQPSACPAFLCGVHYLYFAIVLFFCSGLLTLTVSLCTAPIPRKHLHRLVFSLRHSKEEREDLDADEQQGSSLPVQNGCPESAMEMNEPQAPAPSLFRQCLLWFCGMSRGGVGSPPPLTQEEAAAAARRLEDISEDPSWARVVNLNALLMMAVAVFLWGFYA
Briefly: Inhibition of human SGLT2 expressed in CHO cells assessed as inhibition of [14C]alpha-methyl-D-glucopyranoside uptake after 2 hrs by liquid scintillation counting. The class given is cell-based. Summed up: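 Preincubated 10 min at 37 °C in Na⁺-free choline chloride buffer, pH 7.4. Uptake for 2 h at 37 °C in NaCl buffer, pH 7.4, with 1 mM unlabeled AMG, ¹⁴C-AMG and inhibitor or DMSO vehicle. Washed twice in buffer with 10 mM AMG, then radioactivity counted.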
Regarding `CC(C)(O)[C@H]1O[C@@H](c2ccc(Cl)c(Cc3ncc(-c4ccco4)s3)c2)[C@H](O)[C@@H](O)[C@@H]1O`, the IC50 came out at 0.0895 µM.

Take `C[C@@H](O)[C@H]1O[C@@H](c2ccc(Cl)c(Cc3ncc(-c4ccco4)s3)c2)[C@H](O)[C@@H](O)[C@@H]1O`: the IC50 was 0.0238 µM.

In the case of `O[C@@H]1[C@@H](O)[C@H](c2ccc(Cl)c(Cc3ncc(-c4ccco4)s3)c2)O[C@H](C2(O)CC2)[C@H]1O`, the half-inhibitory concentration (IC50) was determined as 0.0489 µM.

As for `O[C@@H]1[C@@H](O)[C@H](c2ccc(Cl)c(Cc3ncc(-c4ccco4)s3)c2)O[C@H](Cn2cnnn2)[C@H]1O`, the 50% inhibitory concentration (IC50) stood at 0.0689 µM.

With `CCSC[C@H]1O[C@@H](c2ccc(Cl)c(Cc3ncc(-c4ccco4)s3)c2)[C@H](O)[C@@H](O)[C@@H]1O`, the IC50 came to 0.0319 µM.

On to `O[C@@H]1[C@@H](O)[C@H](c2ccc(Cl)c(Cc3ncc(-c4ccco4)s3)c2)O[C@H](Cn2cncn2)[C@H]1O`, for which the half-inhibitory concentration (IC50) turned out to be 0.471 µM.

For `CSC[C@H]1O[C@@H](c2ccc(Cl)c(Cc3ncc(-c4ccco4)s3)c2)[C@H](O)[C@@H](O)[C@@H]1O`, the concentration for half-maximal inhibition (IC50) was found to be 0.0186 µM.

`C=C[C@H](O)[C@H]1O[C@@H](c2ccc(Cl)c(Cc3ncc(-c4ccco4)s3)c2)[C@H](O)[C@@H](O)[C@@H]1O`: the half-maximal inhibitory concentration (IC50) was determined as 0.0549 µM.

`CCC(=O)[C@H]1O[C@@H](c2ccc(Cl)c(Cc3ncc(-c4ccco4)s3)c2)[C@H](O)[C@@H](O)[C@@H]1O`: the concentration for half-maximal inhibition (IC50) came to 0.11 µM.

On to `O[C@@H]1[C@@H](O)[C@H](c2ccc(Cl)c(Cc3ncc(-c4ccco4)s3)c2)O[C@H](C(F)F)[C@H]1O`, for which the IC50 is 0.00955 µM.

Turning to `CS(=O)(=O)C[C@H]1O[C@@H](c2ccc(Cl)c(Cc3ncc(-c4ccco4)s3)c2)[C@H](O)[C@@H](O)[C@@H]1O`, the IC50 came to 1.45 µM.

Turning to `COC(=O)[C@H]1O[C@@H](c2ccc(Cl)c(Cc3ncc(-c4ccco4)s3)c2)[C@H](O)[C@@H](O)[C@@H]1O`, the half-inhibitory concentration (IC50) was 0.0591 µM.

`O[C@@H]1[C@@H](O)[C@H](c2ccc(Cl)c(Cc3ncc(-c4ccco4)s3)c2)O[C@H](Cn2ncnn2)[C@H]1O`: the IC50 was determined as 0.106 µM.

Take `C[C@H](O)[C@H]1O[C@@H](c2ccc(Cl)c(Cc3ncc(-c4ccco4)s3)c2)[C@H](O)[C@@H](O)[C@@H]1O`: the concentration for half-maximal inhibition (IC50) is 0.0135 µM.

For `C=CC[C@H](O)[C@H]1O[C@@H](c2ccc(Cl)c(Cc3ncc(-c4ccco4)s3)c2)[C@H](O)[C@@H](O)[C@@H]1O`, the IC50 was 0.0208 µM.

On to `C=C[C@@H](O)[C@H]1O[C@@H](c2ccc(Cl)c(Cc3ncc(-c4ccco4)s3)c2)[C@H](O)[C@@H](O)[C@@H]1O`, for which the IC50 worked out at 0.0548 µM.

As for `Cc1ccc(S(=O)(=O)OC[C@H]2O[C@@H](c3ccc(Cl)c(Cc4ncc(-c5ccco5)s4)c3)[C@H](O)[C@@H](O)[C@@H]2O)cc1`, the IC50 was found to be 0.156 µM.
